# Most compounds without a hit are left out; they make up all but 1.5% or so of the library.
# APJ antag: APJ receptor antagonism | P35414 | CHO-K1 APJ beta-arrestin complementation, luminescence | inhibition, % at 20 µM | 0.32% of 330,000 active | AID 2521;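 active = inhibition above about 40% at 20 µM, limit read from the data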;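 also: cells challenged with 10 nM apelin-13 agonist together with compound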
# Target sequence (P35414 whole entry, looked up): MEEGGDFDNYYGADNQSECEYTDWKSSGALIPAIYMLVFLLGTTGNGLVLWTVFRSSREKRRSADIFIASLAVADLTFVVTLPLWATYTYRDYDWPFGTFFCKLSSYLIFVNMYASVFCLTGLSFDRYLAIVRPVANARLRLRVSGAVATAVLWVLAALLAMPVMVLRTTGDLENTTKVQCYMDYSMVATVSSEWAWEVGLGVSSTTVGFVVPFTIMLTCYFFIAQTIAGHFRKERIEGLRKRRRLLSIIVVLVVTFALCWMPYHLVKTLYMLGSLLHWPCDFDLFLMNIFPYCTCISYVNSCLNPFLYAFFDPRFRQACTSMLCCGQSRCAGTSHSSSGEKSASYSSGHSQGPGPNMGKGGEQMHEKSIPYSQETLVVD
# CXCR6 block: blocks human CXCR6 beta-arrestin recruitment. O00574. CHO-K1 PathHunter CXCR6 beta-arrestin, luminescence. inhibition, % at 20 µM. 0.36% of 360,000 active; in the data active = inhibition above about 34%, passing the limit was not always enough;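 also: antagonist mode with CXCL16 agonist at 10 nM final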
# APJ ag: activates the human apelin receptor APJ; 0.11% of 330,000 active; P35414; AID 2520; CHO-K1 APJ PathHunter beta-arrestin, luminescence; 0% DMSO wells, 100% apelin; activation, % at 20 µM;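 active = activation more than six SD over the plate average, tested at 20 µM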
#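 Test system – PathHunter CHO-K1 APJ (AGTRL-1) beta-arrestin reporter cells · Input – 1000 cells/well · Compound – single test compound dose, 20 µM final, 1% DMSO · Times – compound stimulation 90 min at 25 °C, detection 60 min · Technique – beta-gal luminescence · Read-out basis – APJ–arrestin association signal · Control set – negative DMSO alone, positive Apelin-13 at 10 nM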
# CCR6 antag: CCR6 (human) receptor antagonism; P51684; CHO-K1 CCR6 PathHunter beta-arrestin, luminescence, CCL20-stimulated; inhibition, % at 20 µM; 0.49% of 340,000 active; AID 493098;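 active = compounds whose inhibition of the agonist-driven luminescence signal at 20 µM reaches about 50%, limit read from the data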;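 also: cells stimulated with CCL20 at 14 nM final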
# EBI2 antag: blocks human EBI2 receptor beta-arrestin signaling | P32249 | EBI2 beta-arrestin recruitment, luminescence, 7a,25-OHC stimulated | inhibition, % at 5 µM | 0.81% of 360,000 active | AID 651636; in the data active = inhibition above about 38%;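 also: enzyme fragment complementation signal reports receptor beta-arrestin coupling in cells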
# EBI2 antag conf: confirmation of human EBI2 receptor antagonists; shares compounds with EBI2 antag; 29% of 2,400 active; EBI2 beta-arrestin luminescence, 7a,25-OHC antagonism; inhibition, % at 5 µM;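 active = inhibition of at least 50%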
# EBI2 agonist: activates EBI2, counter-screen for EBI2 antagonists; shares compounds with EBI2 antag; EBI2-expressing cells, agonist mode, luminescence, 60 min; 0% vehicle, 100% 7α,25-dihydroxycholesterol control; activation, % at 5 µM; 2,400 tested, under 10 active; AID 652000;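 active = activation of at least 50%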
# bGal cs: inhibits E. coli beta-galactosidase, counter-screen for EBI2 antagonists. shares compounds with EBI2 antag. purified beta-galactosidase, luminescent Galacton Star, 15 min. inhibition, % at 5 µM. 1% of 2,400 active. AID 652176;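 active = replicate-average signal at least 3 plate SD below neutral wells, shown as high inhibition, flagging enzyme-inhibiting false positives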;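 also: higher means stronger loss of beta-gal luminescence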
# A number is an active result; . = inactive; / = not tested or not shown.
SMILES,APJ antag,CXCR6 block,APJ ag,CCR6 antag,EBI2 antag,EBI2 antag conf,EBI2 agonist,bGal cs
O=C(OCc1ccccc1C(F)(F)F)c1ccc(Br)c(S(=O)(=O)N2CCOCC2)c1,/,.,/,.,.,/,/,/
O=C(O)CSc1c2c(nc3cc(C(=O)Nc4ccc(F)c(Cl)c4)ccc13)CCCC2,.,.,.,.,.,/,/,/
COc1ccccc1NS(=O)(=O)c1ccc2ccccc2c1,.,.,.,.,.,/,/,/
CC1(C)C[C@H](O)[C@]2(CO)CC[C@]3(C)C(=CCC4[C@@]5(C)CC[C@H](O)C(C)(C)C5CC[C@]43C)[C@@H]2C1 (some centres undefined),.,.,.,.,.,/,/,/
COc1ccc(OCC(=O)N2CCN(C(=O)c3ccc([N+](=O)[O-])cc3)CC2)cc1,.,.,.,.,88,60,.,.
COc1ccc([C@H]2N[C@]3(CCCN(Cc4ccco4)C3=O)[C@H]3C(=O)N(Cc4ccccc4)C(=O)[C@@H]23)cc1,/,.,/,/,.,/,/,/
COc1ccc2cc(C(c3nnnn3C3CCCCC3)N3CCCCCC3)c3nnnn3c2c1 (centres undefined),.,.,.,.,54.0,.,.,.
CCOC(=O)N1CCN(C(=O)c2cc(-c3ccc(F)cc3)[nH]c2C)CC1,.,.,.,.,89.0,85.6,.,.
COCCN(C(=S)Nc1ccc(C)cc1)C(C)c1ccco1 (centres undefined),.,.,.,.,.,/,/,/
CN1CCC(n2[nH]c(-c3ccccc3)c(Cc3ccccc3)c2=O)CC1,/,.,/,.,.,/,/,/
O=C(CSc1nnc(SCc2ccc(Cl)cc2)s1)N/N=C/c1ccccc1C(=O)O,.,.,.,.,.,/,/,/
O=C(Cc1ccccc1)NC(=S)Nc1ccc2oc(-c3ccccc3F)nc2c1,.,.,.,.,39,.,.,.
N#C/C(=C\c1cn(CCOc2ccccc2)c2ccccc12)C(=O)NCc1ccco1,.,.,.,.,46.0,.,.,.
CCOc1ccccc1NC(=O)Nn1cnnc1,.,.,.,.,.,/,/,/
COc1cccc(Oc2cnc(N)nc2-c2ccc(OC)cc2O)c1,.,.,.,.,52.5,.,.,.
Cc1cc(C(=O)N2CCN(C/C=C/c3ccccc3)CC2)cs1,.,.,.,.,45.8,.,.,.
O=C(NCCc1ccccc1)c1oc2ccccc2c1COc1ccccc1,/,.,/,.,45.2,.,.,.
FC(F)(F)c1cccc(Oc2nc(-c3ccccc3)nnc2C(F)(F)F)c1,.,.,.,.,.,/,/,/
CNC(=S)N1N=C(c2ccc(C)cc2)CC1c1ccc(Br)cc1 (centres undefined),.,.,.,.,81.5,64.8,.,.
CCC(c1nnnn1-c1c(C)cccc1C)N1CCN(C/C=C/c2ccccc2)CC1 (centres undefined),/,.,/,/,58,.,.,.
COc1ccc(N(CC(=O)NCCSc2ccccc2)S(C)(=O)=O)cc1,.,.,.,.,62.7,.,.,.
O=C(c1cc2ccccc2o1)N1CCN(C/C=C/c2ccccc2)CC1,.,.,.,.,85.5,59.1,.,.
NC(c1ccccc1)c1csc(Nc2ccc(C(=O)NCCCO)cn2)n1 (centres undefined),/,.,/,/,.,/,/,/
Cc1ccc2oc(C(=O)N3CCC(N4CCSCC4)CC3)c(C)c2c1,.,.,.,.,71.3,.,.,.
O=[N+]([O-])c1ccc(N2CCCCC2)cc1NCCOc1ccccc1,.,.,.,.,44.5,.,.,.
SMILES,APJ antag,CXCR6 block,APJ ag,CCR6 antag,EBI2 antag,EBI2 antag conf,EBI2 agonist,bGal cs
Cc1ccc(CNC(=O)c2ccc(N3CCc4ccccc43)c([N+](=O)[O-])c2)cc1,.,.,.,.,37.4,.,.,.
Cc1ccc(Nc2nnc(SCC3CCCCO3)s2)cc1 (centres undefined),.,.,.,.,59.2,.,.,.
CC(=O)N1CCN(C(=O)c2cc3ccccc3o2)CC1,.,.,.,.,.,/,/,/
Cc1cccc(NC(=O)c2cc3c(=O)n4ccccc4nc3n(CC(C)C)c2=N)c1,.,.,.,.,.,/,/,/
O=C(COc1ccc(F)cc1)N1CCC(Cc2ccccc2)CC1,.,.,.,.,74,50,.,.
O=C(/C=C/c1ccc(Cl)cc1)N1CCN(c2c(Cl)cccc2[N+](=O)[O-])CC1,.,.,.,.,98,91,.,.
O=C1ON(Cc2ccccc2)C(c2ccccc2)N1c1ccccc1 (centres undefined),/,.,/,.,.,/,/,/
COC(=O)c1cc(-c2ccc(S(=O)(=O)N3CCCCC3)cc2)c(C(F)(F)F)s1,.,.,.,.,.,/,/,/
O=S(Cc1ccc(Cl)cc1)CC(O)COc1ccc(Cl)cc1 (centres undefined),.,.,.,.,76,60,.,.
CCOc1ccc(NC(=S)N(CCOC)C(C)c2ccco2)cc1 (centres undefined),.,.,.,.,54.8,.,.,.
CCOc1cc(/C=N/NC(=O)c2nnn(-c3nonc3N)c2C)ccc1OCc1ccc(F)cc1,.,.,.,.,52.4,.,.,.
FC(F)(F)Oc1ccccc1C(c1nnnn1-c1ccc2c(c1)OCCO2)N1CCN(C/C=C/c2ccccc2)CC1 (centres undefined),/,.,/,/,81.2,56.5,.,.
O=c1cc(CN2CCN(C/C=C/c3ccccc3)CC2)c2cc(O)c(-c3ccccc3)cc2o1,.,.,.,.,.,/,/,/
Cc1ccc(-n2c(Cc3cccn3C)nnc2SCC(=O)Nc2ccc3c(c2)OCO3)cc1,.,.,.,.,.,/,/,/
COc1ccc(CC(=O)OCCc2cc3cc(OC)c(OC)cc3c(=O)o2)cc1,.,.,.,.,.,/,/,/
CCOC(=O)N1CCN(C(=O)c2ccc3ccccc3c2)CC1,.,.,.,.,67.6,.,.,.
CCc1nc2ccc(C(=O)NCCC(C)C)cn2c1N(CC)CCN(C)C,/,.,/,/,.,/,/,/
CCCN1C(=O)/C(=C/C=C2\N(CC)c3ccccc3C2(C)C)SC1=S,.,.,.,.,.,/,/,/
CSCCC(c1nnnn1-c1c(C)cccc1C)N1CCN(C/C=C/c2ccccc2)CC1 (centres undefined),/,.,/,/,53,.,.,.
COc1ccc(NC(=O)CCN2CCN(S(=O)(=O)c3cc(Cl)ccc3Cl)CC2)cc1,.,.,.,.,47.7,.,.,.
Cc1cccc(OCC(=O)NC2CCCc3ccccc32)c1C (centres undefined),.,.,.,.,57.5,58.2,.,.

# Screening results deposited in PubChem by Sanford-Burnham Center for Chemical Genomics.
